In ChEMBL document CHEMBL2331445, “Chemical, biochemical and microbiological properties of a brominated nitrovinylfuran with broad-spectrum antibacterial activity” (Bioorg Med Chem, 2013):
Converted amounts (≈) assume the structure as drawn. The source made the active and inactive calls. The calls are words filed in the database; no cut-off is given here.

Assays:
[1] = Cytotoxicity against human SW707 cells after 72 hrs by crystal violet staining method; type: ADME, cell-based; conditions: SW707, 72 h
CAPAN-1 = assay: Cytotoxicity against human Capan1 cells after 72 hrs by crystal violet staining method; type: ADME, cell-based; conditions: CAPAN-1, 72 h
Ca-Ski = assay: Cytotoxicity against human CaSki cells after 72 hrs by crystal violet staining method; type: ADME, cell-based
Calu-6 = assay: Cytotoxicity against human Calu6 cells after 72 hrs by crystal violet staining method; type: ADME, cell-based; conditions: Calu-6, 72 h
MeWo = assay: Cytotoxicity against human MeWo cells after 72 hrs by crystal violet staining method; type: ADME, cell-based
A-431 = assay: Cytotoxicity against human A431 cells after 72 hrs by crystal violet staining method; type: ADME, cell-based; conditions: A-431, 72 h
[2] = Cytotoxicity against human Flow 2002 cells after 72 hrs by crystal violet staining method; type: ADME, cell-based; conditions: Flow 2002, 72 h
HaCaT = assay: Cytotoxicity against human HaCaT cells after 72 hrs by crystal violet staining method; type: ADME, cell-based
Staphylococcus aureus [3] = assay: microbe, parasite or virus in culture; type: functional; conditions: NCTC 10442
Staphylococcus aureus [4] = assay: microbe, parasite or virus in culture; type: functional; conditions: ATCC 25923
[5] = Inhibition of Staphylococcus aureus MurA2 expressed in Escherichia coli BL21(lambdaDE3) using UNAG and PEP as substrate incubated for 10 mins prior to PEP addition measured after 60 mins by spectrophotometric analysis; conditions: read-out: IC50
[6] = Inhibition of Pseudomonas aeruginosa MurA expressed in Escherichia coli BL21(lambdaDE3) using UNAG and PEP as substrate incubated for 10 mins prior to PEP addition measured after 60 mins by spectrophotometric analysis; conditions: read-out: IC50
[7] = molecular target: UDP-N-acetylglucosamine 1-carboxyvinyltransferase (Escherichia coli K-12, UniProt P0A749, C115D); assay: Inhibition of Escherichia coli MurA C115D mutant expressed in Escherichia coli BL21(lambdaDE3) using UNAG and PEP as substrate incubated for 10 mins prior to PEP addition measured after 60 mins by spectrophotometric analysis
[8] = molecular target: T1, UDP-N-acetylglucosamine 1-carboxyvinyltransferase (Escherichia coli K-12, UniProt P0A749); assay: Inhibition of Escherichia coli MurA expressed in Escherichia coli BL21(lambdaDE3) using UNAG and PEP as substrate incubated for 10 mins prior to PEP addition measured after 60 mins by spectrophotometric analysis; conditions: read-out: IC50
Pseudomonas aeruginosa = assay: microbe, parasite or virus in culture; type: functional; conditions: ATCC 27853
Escherichia coli [9] = assay: microbe, parasite or virus in culture; type: functional; conditions: ATCC 25922
[10] = tested on: UDP-N-acetylglucosamine 1-carboxyvinyltransferase (Escherichia coli K-12), P0A749 [C115D]; assay: Inhibition of Escherichia coli MurA C115D mutant expressed in Escherichia coli BL21(lambdaDE3) using UNAG and PEP as substrate at 50 to 500 uM incubated for 30 mins by 2,2'-dithiopyridine based spectrophotometric analysis
Procedure, shortened: (§1)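 MurA (wild-type or C115D) was incubated with test compound at an equimolar ratio or 10-fold excess in 50 mM Tris pH 7.8 at room temperature for 30 min. 2,2'-Dithiodipyridine was then added in 0.5 M citrate pH 4 with 6 M urea for 30 min and quenched with 4% TFA. 2-Thiopyridone was measured by HPLC at 342 nm against a compound-free control.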

Dengue virus = conditions: at 50 µM
[11] = molecular target: Prothrombin (Homo sapiens) (UniProt P00734); conditions: at 25 µM
[12] = molecular target: Methionine aminopeptidase 2 (Homo sapiens) (UniProt P50579); conditions: at 10 µM
[13] = molecular target: Methionine aminopeptidase 1 (Homo sapiens) (UniProt P53582); conditions: at 10 µM
Escherichia coli [14] = conditions: at 10 µM
[15] = molecular target: UDP-N-acetylglucosamine 1-carboxyvinyltransferase (Escherichia coli K-12) (UniProt P0A749); conditions: 100 nM
[16] = molecular target: UDP-N-acetylglucosamine 1-carboxyvinyltransferase (Escherichia coli K-12) (UniProt P0A749); conditions: 200 nM
[17] = Induction of GSSG formation in citrate buffer at 100 uM by RP-LC/MS analysis
[18] = Induction of GSH-adduct formation in citrate buffer at100 uM by RP-LC/MS analysis; conditions: 100 µM
[19] = Half life of the compound in citrate buffer at pH 6
[20] = Half life of the compound in tris buffer at pH 7.8
[21] = Cytotoxicity against human lymphoblastoid cells assessed as cell vaibility at 46 uM; type: cell-based; conditions: read-out: Activity
[22] = molecular target: T1, UDP-N-acetylglucosamine 1-carboxyvinyltransferase; assay: Induction of Escherichia coli MurA-mediated 2-bromo-5-(2-nitrovinyl)furan formation assessed as enzyme-(R)-methyl 3-mercapto-2-(6-methoxy-2-oxo-2H-chromene-3-carboxamido)propanoate adduct level at 200 to 300 uM after 1 hr by SDS-PAGE analysis
Procedure, shortened: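 E. coli MurA was incubated with the fluorescent coumarin cysteine thiol, with or without test compound. After 1 h, aliquots were quenched in non-reducing Laemmli buffer (one sample in reducing buffer), heated to 95 °C for 3 min and run on 12% SDS-PAGE. Protein-bound fluorophore was imaged at 365 nm excitation.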

[23] = Drug degradation assessed as 5-bromofuran-2-carbaldehyde formation at 100 uM by HPLC-UV analysis in absence of MurA; type: physicochemical
Procedure, shortened: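 Test compound (100 µM) was held under standard MurA assay buffer conditions without enzyme, then stopped at several time points. HPLC-UV used a C18 column, 37 °C, and a 0.1% TFA water/acetonitrile gradient. Aldehyde formation was followed at 290 nm.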

[24] = molecular target: UDP-N-acetylglucosamine 1-carboxyvinyltransferase (Escherichia coli K-12) (UniProt P0A749); assay: Inhibition of Escherichia coli MurA expressed in Escherichia coli BL21(lambdaDE3) using UNAG and PEP as substrate at 50 to 500 uM incubated for 30 mins by 2,2'-dithiopyridine based spectrophotometric analysis; procedure, shortened: as §1
[25] = Prodrug activation in citrate buffer assessed as debromination at 100 uM at pH 6 in presence of GSH; type: physicochemical; conditions: pH 6, 100 µM
Procedure, shortened: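 Inhibitor and glutathione, each at 100 µM final, in 50 mM sodium citrate pH 6.0. Aliquots were withdrawn every 30 s for 3 min and at 4 and 5 min, quenched, and analysed by reversed-phase HPLC-UV.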

[26] = Half life of the compound in Muller-Hinton medium at 100 uM at pH 5.8; type: physicochemical
Procedure, shortened: (§2)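 Compound (100 µM) was dissolved in Müller-Hinton medium (pH 7.2, or adjusted to pH 5.8) and aliquots were injected onto HPLC at different time points. Parent disappearance was read at 390 nm. Half-life came from a first-order plot of log peak area versus time, t1/2 = ln2/kobs.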

[27] = Drug degradation in Muller-Hinton medium assessed as disappearance of parent compound at 100 uM at pH 7.2 by HPLC-UV analysis; type: physicochemical; conditions: buffer, pH 7.2, 100 µM; TDE = time-dependent effect; procedure, shortened: as §2
[28] = Half life of the compound in Muller-Hinton medium at 100 uM at pH 7.2; type: physicochemical; procedure, shortened: as §2
[29] = Cytotoxicity against human lymphoblastoid cells assessed as cell vaibility at 3.4 uM; type: cell-based; conditions: read-out: Activity
[30] = molecular target: UDP-N-acetylglucosamine 1-carboxyvinyltransferase (Escherichia coli K-12) (UniProt P0A749); assay: Irreversible inhibition of Escherichia coli MurA expressed in Escherichia coli BL21(lambdaDE3) using UNAG and PEP as substrate at 1.25 uM incubated up to 80 min prior to PEP addition measured after 60 mins by spectrophotometric analysis; conditions: TDE = time-dependent effect
Procedure, shortened: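 Phosphate-release MurA assay: 12 nM E. coli MurA, 250 µM UNAG, 125 µM PEP, 25 mM Tris pH 7.8, 0.1% BSA, 37 °C. The pre-incubation period of inhibitor with enzyme was varied before PEP addition. Reaction ran 60 min, was stopped with malachite green reagent, and read at 620 nm.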

[31] = molecular target: UDP-N-acetylglucosamine 1-carboxyvinyltransferase (Escherichia coli K-12) (UniProt P0A749); assay: Inhibition of Escherichia coli MurA expressed in Escherichia coli BL21(lambdaDE3) using UNAG and PEP as substrate at 5 uM incubated for 10 mins […] measured after 60 mins by spectrophotometric analysis
Procedure, shortened: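 MurA (12 nM) was pre-incubated with UNAG and inhibitor for 10 min at 37 °C, and the reaction was started with PEP. Final conditions: UNAG 250 µM, PEP 125 µM, 25 mM Tris pH 7.8, 0.1% BSA, 1% DMSO. After 60 min at 37 °C, malachite green/molybdate reagent was added and phosphate was read at 620 nm after 10 min. Run in triplicate.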

UDP-N-acetylglucosamine 1-carboxyvinyltransferase (Escherichia coli K-12), sequence (P0A749 whole entry): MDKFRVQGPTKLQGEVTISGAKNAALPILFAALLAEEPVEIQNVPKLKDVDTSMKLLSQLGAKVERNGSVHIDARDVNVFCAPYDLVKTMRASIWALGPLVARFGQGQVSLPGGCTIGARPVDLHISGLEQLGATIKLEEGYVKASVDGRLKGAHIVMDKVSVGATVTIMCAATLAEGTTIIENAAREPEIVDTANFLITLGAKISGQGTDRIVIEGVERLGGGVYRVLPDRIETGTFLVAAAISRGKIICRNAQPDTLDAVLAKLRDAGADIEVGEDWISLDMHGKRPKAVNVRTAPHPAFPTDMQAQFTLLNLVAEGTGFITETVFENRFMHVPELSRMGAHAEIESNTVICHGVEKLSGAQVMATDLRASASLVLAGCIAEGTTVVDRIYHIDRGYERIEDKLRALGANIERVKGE
T1 sequence (P0A749 whole entry): as above
UDP-N-acetylglucosamine 1-carboxyvinyltransferase (Escherichia coli K-12, UniProt P0A749, C115D), sequence (P0A749 whole entry C115D): as the sequence (P0A749 whole entry) above, with C115D counted along it
Methionine aminopeptidase 2 (Homo sapiens), sequence (P50579 2-478 limits assumed): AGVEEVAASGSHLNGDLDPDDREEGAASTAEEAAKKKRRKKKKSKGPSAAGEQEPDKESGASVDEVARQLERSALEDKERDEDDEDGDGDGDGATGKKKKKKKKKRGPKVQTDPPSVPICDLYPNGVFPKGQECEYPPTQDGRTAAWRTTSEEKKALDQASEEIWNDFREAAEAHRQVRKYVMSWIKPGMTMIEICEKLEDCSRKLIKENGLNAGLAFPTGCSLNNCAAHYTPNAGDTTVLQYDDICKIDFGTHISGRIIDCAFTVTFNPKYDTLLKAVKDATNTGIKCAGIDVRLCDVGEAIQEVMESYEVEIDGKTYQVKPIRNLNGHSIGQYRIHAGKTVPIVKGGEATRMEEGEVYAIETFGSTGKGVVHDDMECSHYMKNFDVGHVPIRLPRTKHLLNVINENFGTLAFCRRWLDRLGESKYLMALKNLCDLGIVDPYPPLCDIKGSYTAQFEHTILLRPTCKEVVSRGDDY
UDP-N-acetylglucosamine 1-carboxyvinyltransferase (Escherichia coli K-12), P0A749 [C115D], sequence (P0A749 whole entry C115D): as the sequence (P0A749 whole entry) above, with C115D counted along it

SMILES	IC50 [1]	IC50 (CAPAN-1)	IC50 (Ca-Ski)	IC50 (Calu-6)	IC50 (MeWo)	IC50 (A-431)	IC50 [2]	IC50 (HaCaT)	MIC (Staphylococcus aureus [3])	MIC (Staphylococcus aureus [4])	IC50 [5]	IC50 [6]	IC50 [8]	MIC (Pseudomonas aeruginosa)	MIC (Escherichia coli [9])	inhibition (Dengue virus)	inhibition [11]	inhibition [12]	inhibition [13]	inhibition (Escherichia coli [14])	also measured
C[C@@H]1O[C@@H]1P(=O)(O)O [FOSFOMYCIN]	≥ 100 µM	≥ 100 µM	≥ 100 µM	≥ 100 µM	≥ 100 µM	≥ 100 µM	≥ 100 µM	≥ 100 µM	4 µg/mL (≈ 29 µM)	4 µg/mL (≈ 29 µM)	1.1 µM	10.5 µM	0.1 µM	1 µg/mL (≈ 7.24 µM)	2 µg/mL (≈ 14.5 µM)	inactive	inactive	inactive	inactive	inactive	IC50 [7]: Not Active; inhibition [10]: inactive; inhibition [15]: tde; inhibition [16]: inactive
O=[N+]([O-])/C=C/c1ccc(Br)o1	22 µM	19 µM	18 µM	5 µM	21 µM	12 µM	6 µM	15 µM	2 µg/mL (≈ 9.17 µM)	2 µg/mL (≈ 9.17 µM)	20.7 µM	20.3 µM	27.3 µM	4 µg/mL (≈ 18.3 µM)	2 µg/mL (≈ 9.17 µM)	26%	19%	7%	inactive	30%	IC50 ([7]; read-out: IC50): 23.8 µM; Activity [17]: Active; Activity [18]: Not Active; half-life [19]: 116 h; half-life [20]: 58 h; viability at 46 µM [21]: > 70%
O=[N+]([O-])/C(Br)=C/c1ccc(Br)o1	47 µM	36 µM	50 µM	10 µM	43 µM	24 µM	9 µM	33 µM	4 µg/mL (≈ 13.5 µM)	4 µg/mL (≈ 13.5 µM)	3.9 µM	2.8 µM	2.8 µM	2 µg/mL (≈ 6.74 µM)	4 µg/mL (≈ 13.5 µM)	12%	8%	13%	inactive	85%	IC50 ([7]; read-out: IC50): 18.7 µM; Drug metabolism [22]: Active; Stability [23]: Unstable; inhibition [10]: Active; inhibition [24]: Active; Activity [17]: Not Active; Activity [18]: Not Active; Drug metabolism [25]: Active; half-life at 100 µM [26]: 1 h; Drug degradation [27]: tde; half-life at 100 µM [28]: 8 min; half-life [19]: 6 h; half-life [20]: 0.5 h; viability at 3.4 µM [29]: > 70%; inhibition [30]: tde; inhibition [31]: Active
